Test results as given in ChEMBL document CHEMBL1149321, “Synthesis, radiosynthesis, and biological evaluation of carbon-11 and iodine-123 labeled 2beta-carbomethoxy-3beta-[4'-((Z)-2-haloethenyl)phenyl]tropanes: candidate radioligands for in vivo imaging of the serotonin transporter” (J Med Chem, 2004).

How the values were obtained:
Rattus norvegicus [1] = assay: Distribution of the radio labelled compound in cerebellum of rat brain after intravenous administration in absence of blocker after 60 min; type: ADME, organism-based; settings: in vivo, 1 h
Summary of the method: (§1)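 Male Sprague–Dawley rats (200–250 g), ketamine/xylazine anesthesia, tail-vein cannula. Blocker (4 mg/kg) or nothing given 15 min before iv [123I]ZIET in 10% ethanol/saline. Killed 60 min post-tracer.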

Rattus norvegicus [2] = assay: Distribution of the radio labelled compound in cerebellum of rat brain after intravenous administration in presence of reboxetine after 60 min; type: ADME, organism-based; settings: in vivo, 1 h
Summary of the method: (§2)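 Male Sprague–Dawley rats (200–250 g) under ketamine/xylazine anaesthesia with tail-vein cannulas. Blocker or none given 15 min before ~20 μCi [123I] tracer iv in 0.2 mL 10% ethanol/saline; blocker dose 4 mg/kg.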

Rattus norvegicus [3] = assay: Distribution of the radio labelled compound in frontal cortex of rat brain after intravenous administration in absence of blocker after 60 min; type: ADME, organism-based; settings: in vivo, 1 h; summary of the method: as §2
Rattus norvegicus [4] = assay: Distribution of the radio labelled compound in frontal cortex of rat brain after intravenous administration in presence of RTI-113 after 60 min; type: ADME, organism-based; settings: in vivo, 1 h; summary of the method: as §2
Rattus norvegicus [5] = assay: Distribution of the radio labelled compound in hippocampus of rat brain after intravenous administration in presence of RTI-113 after 60 min; type: ADME, organism-based; settings: in vivo, 1 h; summary of the method: as §2
Rattus norvegicus [6] = assay: Distribution in hypothalamus of rat brain after intravenous administration by using [123I]ZIET after 60 min; type: ADME, organism-based; settings: in vivo, 1 h
Summary of the method: (§3)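 Male Sprague–Dawley rats (200–250 g), fed ad libitum, given ~20 μCi radiotracer iv via tail-vein cannula in 0.2 mL 10% ethanol/saline under ketamine/xylazine im anesthesia. Killed at 5, 30, 60 or 120 min (n = 5; n = 4 at 120 min). Brain regions dissected, weighed, gamma-counted with dose standards, decay-corrected; mean %ID/g ± SE.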

Rattus norvegicus [7] = assay: Distribution in occipital cortex of rat brain after intravenous administration by using [123I]ZIET after 60 min; type: ADME, organism-based; settings: in vivo, 1 h; summary of the method: as §3
Rattus norvegicus [8] = assay: Distribution in striatum of rat brain after intravenous administration by using [123I]-ZIET after 5 min; type: ADME, organism-based; settings: in vivo; summary of the method: as §3
Rattus norvegicus [9] = assay: Distribution in striatum of rat brain after intravenous administration by using [123I]ZIET after 60 min; type: ADME, organism-based; settings: in vivo, 1 h; summary of the method: as §3
Rattus norvegicus [10] = assay: Distribution in thyroid of rat brain after intravenous administration by using [123I]ZIET after 120 min; type: ADME, organism-based, Thyroid gland; settings: in vivo, 2 h; summary of the method: as §3
Rattus norvegicus [11] = assay: Distribution in thyroid of rat brain after intravenous administration by using [123I]ZIET after 5 min; type: ADME, organism-based, Thyroid gland; settings: in vivo; summary of the method: as §3
Rattus norvegicus [12] = assay: Distribution of the radio labelled compound in blood of rat brain after intravenous administration in presence of citalopram after 60 min; type: ADME, organism-based; settings: in vivo, 1 h; summary of the method: as §1
Rattus norvegicus [13] = assay: Distribution of the radio labelled compound in brainstem of rat brain after intravenous administration in absence of blocker after 60 min; type: ADME, organism-based; settings: in vivo, 1 h; summary of the method: as §1
Rattus norvegicus [14] = assay: Distribution of the radio labelled compound in brainstem of rat brain after intravenous administration in presence of RTI-113 after 60 min; type: ADME, organism-based; settings: in vivo, 1 h; summary of the method: as §1
Rattus norvegicus [15] = assay: Distribution of the radio labelled compound in brainstem of rat brain after intravenous administration in presence of citalopram after 60 min; type: ADME, organism-based; settings: in vivo, 1 h; summary of the method: as §1
Rattus norvegicus [16] = assay: Distribution in hippocampus of rat brain after intravenous administration by using [123I]ZIET after 60 min; type: ADME, organism-based; settings: in vivo, 1 h; summary of the method: as §3
Rattus norvegicus [17] = assay: Distribution of the radio labelled compound in rest of rat brain after intravenous administration in presence of citalopram after 60 min; type: ADME, organism-based; settings: in vivo, 1 h; summary of the method: as §2
Rattus norvegicus [18] = assay: Distribution of the radio labelled compound in striatum of rat brain after intravenous administration in presence of RTI-113 after 60 min; type: ADME, organism-based; settings: in vivo, 1 h; summary of the method: as §2
Rattus norvegicus [19] = assay: Distribution of the radio labelled compound in striatum of rat brain after intravenous administration in presence of citalopram after 60 min; type: ADME, organism-based; settings: in vivo, 1 h; summary of the method: as §2
Rattus norvegicus [20] = assay: Distribution of the radio labelled compound in striatum of rat brain after intravenous administration in presence of reboxetine after 60 min; type: ADME, organism-based; settings: in vivo, 1 h; summary of the method: as §2
Rattus norvegicus [21] = assay: Distribution of the radio labelled compound in thyroid of rat brain after intravenous administration in absence of blocker after 60 min; type: ADME, organism-based, Thyroid gland; settings: in vivo, 1 h; summary of the method: as §2
Rattus norvegicus [22] = assay: Distribution of the radio labelled compound in thyroid of rat brain after intravenous administration in presence of citalopram after 60 min; type: ADME, organism-based, Thyroid gland; settings: in vivo, 1 h; summary of the method: as §2
Rattus norvegicus [23] = assay: Distribution of the radio labelled compound in thyroid of rat brain after intravenous administration in presence of reboxetine after 60 min; type: ADME, organism-based, Thyroid gland; settings: in vivo, 1 h; summary of the method: as §2
Rattus norvegicus [24] = assay: Distribution in blood […] after intravenous administration by using [123I]-ZIET after 30 min; type: ADME, organism-based; settings: in vivo, 0.5 h; summary of the method: as §3
Rattus norvegicus [25] = assay: Distribution in blood […] after intravenous administration by using [123I]-ZIET after 60 min; type: ADME, organism-based; settings: in vivo, 1 h; summary of the method: as §3
Rattus norvegicus [26] = assay: Distribution in brainstem of rat brain after intravenous administration by using [123I]ZIET after 60 min; type: ADME, organism-based; settings: in vivo, 1 h; summary of the method: as §3
Rattus norvegicus [27] = assay: Distribution in cerebellum of rat brain after intravenous administration by using [123I]ZIET after 60 min; type: ADME, organism-based; settings: in vivo, 1 h; summary of the method: as §3
Rattus norvegicus [28] = assay: Distribution in frontal cortex of rat brain after intravenous administration by using [123I]ZIET after 120 min; type: ADME, organism-based; settings: in vivo, 2 h; summary of the method: as §3
Rattus norvegicus [29] = assay: Distribution in frontal cortex of rat brain after intravenous administration by using [123I]-ZIET after 30 min; type: ADME, organism-based; settings: in vivo, 0.5 h; summary of the method: as §3
Rattus norvegicus [30] = assay: Distribution in frontal cortex of rat brain after intravenous administration by using [123I]ZIET after 5 min; type: ADME, organism-based; settings: in vivo; summary of the method: as §3
Rattus norvegicus [31] = assay: Distribution in hippocampus of rat brain after intravenous administration by using [123I]ZIET after 5 min; type: ADME, organism-based; settings: in vivo; summary of the method: as §3
Rattus norvegicus [32] = assay: Distribution of the radio labelled compound in occipital cortex of rat brain after intravenous administration in presence of RTI-113 after 60 min; type: ADME, organism-based; settings: in vivo, 1 h; summary of the method: as §2
Rattus norvegicus [33] = assay: Distribution of the radio labelled compound in rest of rat brain after intravenous administration in presence of RTI-113 after 60 min; type: ADME, organism-based; settings: in vivo, 1 h; summary of the method: as §2
[34] = Ratio of radioactivity in brainstem of rat brain to that of rat cerebellum after intravenous administration after 30 min; type: functional
Summary of the method: (§4)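 Male Sprague–Dawley rats (200–250 g) given ~20 μCi [123I] tracer iv in 0.2 mL 10% ethanol/saline under ketamine/xylazine; killed at 5, 30, 60, 120 min (n = 5; n = 4 at 120 min). Brain regions dissected, gamma counted, decay-corrected to %ID/g; regional uptake divided by cerebellum.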

[35] = Ratio of radioactivity in brainstem of rat brain to that of rat cerebellum after intravenous administration after 5 min; type: functional; summary of the method: as §4
[36] = Ratio of radioactivity in brainstem of rat brain to that of rat cerebellum after intravenous administration after 60 min; type: functional; summary of the method: as §4
[37] = Ratio of radioactivity in frontal cortex of rat brain to that of rat cerebellum after intravenous administration after 60 min; type: functional; summary of the method: as §4
[38] = Ratio of radioactivity in hippocampus of rat brain to that of rat cerebellum after intravenous administration after 30 min; type: functional; summary of the method: as §4
[39] = Ratio of radioactivity in hypothalamus of rat brain to that of rat cerebellum after intravenous administration after 60 min; type: functional; summary of the method: as §4
[40] = Ratio of radioactivity in rest of rat brain to that of rat cerebellum after intravenous administration after 5 min; type: functional; summary of the method: as §4
[41] = Ratio of radioactivity in striatum of rat brain to that of rat cerebellum after intravenous administration after 120 min; type: functional; summary of the method: as §4
[42] = Ratio of radioactivity in striatum of rat brain to that of rat cerebellum after intravenous administration after 5 min; type: functional; summary of the method: as §4
[43] = Ratio of radioactivity in striatum of rat brain to that of rat cerebellum after intravenous administration after 60 min; type: functional; summary of the method: as §4
Rattus norvegicus [44] = assay: Distribution in striatum of rat brain after intravenous administration by using [123I]-ZIET after 30 min; type: ADME, organism-based; settings: in vivo, 0.5 h; summary of the method: as §3

`COC(=O)C1C(c2ccc(/C=C\[123I])cc2)CC2CCC1N2C` (centres undefined) showed an Activity (Rattus norvegicus [1]) of 0.15, an Activity (Rattus norvegicus [2]) of 0.15 and an Activity (Rattus norvegicus [3]) of 0.53. The Activity (Rattus norvegicus [4]) was 0.49, the Activity (Rattus norvegicus [5]) was 0.42 and the Activity (Rattus norvegicus [6]) was 0.69. The Activity (Rattus norvegicus [7]) was 0.63, the Activity (Rattus norvegicus [8]) was 0.39 and the Activity (Rattus norvegicus [9]) was 0.71. The Activity (Rattus norvegicus [10]) was 2.12, the Activity (Rattus norvegicus [11]) was 0.08 and the Activity (Rattus norvegicus [12]) was 0.21. The Activity (Rattus norvegicus [13]) was 0.33, the Activity (Rattus norvegicus [14]) was 0.35 and the Activity (Rattus norvegicus [15]) was 0.14. It also gave an Activity (Rattus norvegicus [16]) of 0.63, an Activity (Rattus norvegicus [17]) of 0.18 and an Activity (Rattus norvegicus [18]) of 0.45. It also gave an Activity (Rattus norvegicus [19]) of 0.26, an Activity (Rattus norvegicus [20]) of 0.45 and an Activity (Rattus norvegicus [21]) of 0.54. The Activity (Rattus norvegicus [22]) was 0.93, the Activity (Rattus norvegicus [23]) was 1.12 and the Activity (Rattus norvegicus [24]) was 0.53. It also gave an Activity (Rattus norvegicus [25]) of 0.43, an Activity (Rattus norvegicus [26]) of 0.54 and an Activity (Rattus norvegicus [27]) of 0.27. For the same compound, the Activity (Rattus norvegicus [28]) was 0.48, the Activity (Rattus norvegicus [29]) was 0.82 and the Activity (Rattus norvegicus [30]) was 0.45. For the same compound, the Activity (Rattus norvegicus [31]) was 0.38, the Activity (Rattus norvegicus [32]) was 0.42 and the Activity (Rattus norvegicus [33]) was 0.36. It also gave a Ratio [34] of 1.5, a Ratio [35] of 1 and a Ratio [36] of 2. It also gave a Ratio [37] of 2.6, a Ratio [38] of 1.7 and a Ratio [39] of 2.6. The Ratio [40] was 1.1, the Ratio [41] was 3.7 and the Ratio [42] was 1.1. For the same compound, the Ratio [43] was 2.6 and the Activity (Rattus norvegicus [44]) was 0.76.
